From ChEMBL document CHEMBL1142981, “Identification and synthesis of a novel selective partial PPARdelta agonist with full efficacy on lipid metabolism in vitro and in vivo” (J Med Chem, 2007)
Activity calls are given as the source filed them. No cut-off for these calls is given here.

Assays:
[1] = target: T1, Peroxisome proliferator-activated receptor alpha (Homo sapiens) (UniProt Q07869); assay: Activity at human liver PPAR alpha expressed in HEK293 cells by GAL4 transactivation assay relative to NNC61-4655; type: cell-based
T1 sequence (whole entry): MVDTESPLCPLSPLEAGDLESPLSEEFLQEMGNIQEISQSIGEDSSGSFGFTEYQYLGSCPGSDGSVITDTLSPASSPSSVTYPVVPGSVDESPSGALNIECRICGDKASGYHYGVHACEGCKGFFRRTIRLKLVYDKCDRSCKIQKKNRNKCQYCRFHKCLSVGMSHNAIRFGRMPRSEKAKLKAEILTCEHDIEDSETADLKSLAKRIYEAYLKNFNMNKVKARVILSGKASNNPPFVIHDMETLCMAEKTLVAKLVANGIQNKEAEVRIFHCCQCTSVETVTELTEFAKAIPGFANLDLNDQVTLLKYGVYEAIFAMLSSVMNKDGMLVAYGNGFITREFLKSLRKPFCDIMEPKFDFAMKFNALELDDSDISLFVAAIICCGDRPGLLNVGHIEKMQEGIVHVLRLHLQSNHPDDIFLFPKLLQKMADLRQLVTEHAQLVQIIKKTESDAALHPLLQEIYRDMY

Mus musculus [2] = assay: Increase in HDL level in human ApoB100/CETP transgenic mouse at 5 mg/kg, po after 6 weeks relative to control; type: functional
Mus musculus [3] = assay: Increase in total cholesterol level in human ApoB100/CETP transgenic mouse at 20 mg/kg, po after 6 weeks relative to control; type: functional
Mus musculus [4] = assay: Increase in insulin level in human ApoB100/CETP transgenic mouse at 20 mg/kg, po after 6 weeks by ELISA relative to control; type: functional
Mus musculus [5] = assay: Decrease in triglycerides level in human ApoB100/CETP transgenic mouse at 10 mg/kg, po after 6 weeks relative to control; type: functional; parameters: scale not given: the % may be the effect or the level left
[6] = target: T2, Peroxisome proliferator-activated receptor delta (Homo sapiens, UniProt Q03181)
T2 sequence (Q03181 whole entry): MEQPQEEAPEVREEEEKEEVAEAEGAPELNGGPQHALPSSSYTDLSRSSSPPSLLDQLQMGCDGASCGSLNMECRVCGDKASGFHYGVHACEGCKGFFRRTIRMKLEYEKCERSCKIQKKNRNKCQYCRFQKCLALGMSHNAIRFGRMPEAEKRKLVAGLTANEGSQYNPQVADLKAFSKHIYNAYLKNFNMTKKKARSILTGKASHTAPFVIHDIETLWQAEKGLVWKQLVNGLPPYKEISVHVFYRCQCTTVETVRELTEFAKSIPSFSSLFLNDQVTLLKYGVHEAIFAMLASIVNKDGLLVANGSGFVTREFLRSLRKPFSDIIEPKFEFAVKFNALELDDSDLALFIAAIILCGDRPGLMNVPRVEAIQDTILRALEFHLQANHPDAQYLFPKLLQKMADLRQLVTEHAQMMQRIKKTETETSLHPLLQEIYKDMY

Mus musculus [7] = assay: Increase in HDL level in human ApoB100/CETP transgenic mouse at 10 mg/kg, po after 6 weeks relative to control; type: functional
Mus musculus [8] = assay: Decrease in insulin level in human ApoB100/CETP transgenic mouse at 5 mg/kg, po after 6 weeks by ELISA relative to control; type: functional; parameters: scale not given: the % may be the effect or the level left
Mus musculus [9] = assay: Decrease in HbA1c level in human ApoB100/CETP transgenic mouse at 10 mg/kg, po after 6 weeks relative to control; type: functional; parameters: scale not given: the % may be the effect or the level left
[10] = Oral bioavailability in Sprague-Dawley rat at 2.06 mg/kg; type: ADME, organism-based; settings: in vivo
Procedure, shortened: (§1)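 Male SD rats received a single p.o. or i.v. dose (n = 8 per route) in 5% ethanol, 10% HPCD and phosphate buffer, pH 7.5-8.0. At 5, 15, 30, 60, 90, 120, 240 and 360 min one rat was sacrificed per time point. EDTA plasma was assayed by high turbulence LC-MS/MS. Cmax and bioavailability were taken from oral dosing; volume of distribution is at steady state.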

[11] = target: T3, Peroxisome proliferator-activated receptor gamma (Mus musculus) (UniProt P37238); assay: Agonist activity at mouse PPAR gamma expressed in HEK293 cells up to 30 uM by PPAR-GAL4 transactivation assay; type: functional, cell-based
T3 sequence (whole entry): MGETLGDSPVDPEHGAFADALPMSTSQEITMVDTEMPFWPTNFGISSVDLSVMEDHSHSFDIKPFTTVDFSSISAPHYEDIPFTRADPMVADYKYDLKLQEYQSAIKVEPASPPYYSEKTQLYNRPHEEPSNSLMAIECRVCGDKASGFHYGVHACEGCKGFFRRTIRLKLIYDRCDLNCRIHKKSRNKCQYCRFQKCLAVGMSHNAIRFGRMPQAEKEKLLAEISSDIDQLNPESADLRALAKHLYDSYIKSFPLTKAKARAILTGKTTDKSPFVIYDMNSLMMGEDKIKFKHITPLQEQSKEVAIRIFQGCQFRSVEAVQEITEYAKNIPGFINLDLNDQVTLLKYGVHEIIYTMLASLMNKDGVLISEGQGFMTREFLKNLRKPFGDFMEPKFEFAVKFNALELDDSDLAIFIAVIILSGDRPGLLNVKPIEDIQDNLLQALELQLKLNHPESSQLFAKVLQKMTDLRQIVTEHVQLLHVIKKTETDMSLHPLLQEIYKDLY

[12] = Volume of distribution in Sprague-Dawley rat at 1.06 mg/kg, iv; type: ADME, organism-based; parameters: dose 1.06 mg/kg, route intravenous; settings: in vivo, read-out: Vss; procedure, shortened: as §1
Mus musculus [13] = assay: Decrease in insulin level in human ApoB100/CETP transgenic mouse at 10 mg/kg, po after 6 weeks by ELISA relative to control; type: functional; parameters: scale not given: the % may be the effect or the level left
[14] = Clearance in Sprague-Dawley rat at 1.06 mg/kg, iv; type: ADME, organism-based; parameters: dose 1.06 mg/kg, route intravenous; settings: in vivo
Procedure, shortened: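 Male SD rats dosed once i.v. or p.o. (n = 8 per route), vehicle 5% ethanol, 10% HPCD, phosphate buffer pH 7.5-8.0. One animal sacrificed at each of 5, 15, 30, 60, 90, 120, 240 and 360 min; EDTA plasma analysed by high turbulence LC-MS/MS. Each data point represents one animal.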

Mus musculus [15] = assay: Decrease in LDL level in human ApoB100/CETP transgenic mouse at 5 mg/kg, po after 6 weeks relative to control; type: functional; parameters: scale not given: the % may be the effect or the level left
Mus musculus [16] = assay: Decrease in glucose level in human ApoB100/CETP transgenic mouse at 20 mg/kg, po after 6 weeks relative to control; type: functional; parameters: scale not given: the % may be the effect or the level left
Mus musculus [17] = assay: Increase in total ketone bodies level in human ApoB100/CETP transgenic mouse at 5 mg/kg, po after 6 weeks relative to control; type: functional
L6 = assay: Effect on fatty acid oxidation in rat L6 cells; type: functional, cell-based
Procedure, shortened: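 Rat L6 myoblasts differentiated 5 days in 2% serum, then treated 42 h with compound (refreshed at 24 h), followed by 6 h with 0.4 mM palmitate containing [9,10-3H]-palmitic acid on 2% fatty-acid-free BSA. Stopped with 10% TCA; released 3H-H2O collected by overnight equilibration at 50 °C and counted.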

Efficacy [1]: > 12%
EC50 [6]: 53 nM
bioavailability [10]: 46%
Activity [11]: inactive
Vd [12]: 0.3 L/kg
clearance [14]: 11.9 mL/min/kg
Structure (SMILES): O=C(O)COc1ccc(SCC=C(c2ccc(Br)cc2)c2ccc(Br)cc2)cc1Cl
Activity (Mus musculus [2]): 24%
Activity (Mus musculus [3]): 2%
Activity (Mus musculus [4]): 3%
Activity (Mus musculus [5]): 7%
Activity (Mus musculus [7]): 14%
Activity (Mus musculus [8]): 11%
Activity (Mus musculus [9]): 9%
Activity (Mus musculus [13]): 8%
Activity (Mus musculus [15]): 7%
Activity (Mus musculus [16]): 5%
Activity (Mus musculus [17]): 5%
EC50 (L6): 30 nM
